Experimental data taken from PubChem BioAssay AID623962 (The Scripps Research Institute Molecular Screening Center, 2012).
Values joined by “and” are separate entries in the source; they are usually repeats but may differ in a detail not shown here. Equal entries are not always repeated. Active and inactive are the calls of the source.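 How the source made its calls: active means mean inhibition at 10 µM of 50% or more; inactive means mean inhibition at 10 µM below 50%.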

Each compound was assayed on Huh-7.5 HCV Rluc replicon, luciferase luminescence, 72 h (assay: HCV RNA replication inhibitors in Huh-7.5 cells – cell-based, luminescence, Renilla luciferase replicon, orthogonal assay for HCV NS3 helicase inhibitor project, late-stage follow-up (AID 623962)). Settings: at 10 µM; active compounds read high.
Summary of the method: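 Material: Huh-7.5 human hepatoma cells with HCV replicon–Renilla luciferase fusion. Incubation: 4-5 h attachment, 72 h compound exposure at 37 °C. Measured by: Renilla luciferase luminescence from cell lysate after freeze/thaw lysis. Controls: DMSO-treated cells as uninhibited reference.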
`CC(=O)Nc1ccc(-c2nc3ccc(-c4nc5ccc(C)c(S(=O)(=O)O)c5s4)cc3s2)cc1` was tested, and the inhibition was 26% (inactive). In the case of `CCN(CC)c1ccc(-c2nc3ccc(C)c(S(=O)(=O)O)c3s2)cc1`, the inhibition is reported as 0% (inactive). In the case of `Cc1ccc2nc(-c3ccc4nc(-c5ccc(NC(=O)c6ccc(N(C)C)cc6)cc5)sc4c3)sc2c1S(=O)(=O)O`, the inhibition is reported as 22% (inactive). In the case of `Cc1ccc2nc(-c3ccc4nc(NC(=O)c5ccc6ncoc6c5)sc4c3)sc2c1`, the inhibition is reported as 90%. `Cc1ccc2nc(-c3ccc4nc(-c5ccc(NC(=O)c6ccccc6)cc5)sc4c3)sc2c1S(=O)(=O)O` was tested, and the inhibition was 45% (inactive). Work on `Cc1ccc2nc(-c3ccc4nc(-c5ccc(NC(=O)c6cc(F)cc(C(F)(F)F)c6)cc5)sc4c3)sc2c1S(=O)(=O)O` yielded an inhibition of 51%. In the case of `Cc1ccc2nc(-c3ccc(N)cc3)sc2c1S(=O)(=O)O`, the inhibition is reported as 0% (inactive). For `CN1CCN(Cc2cc(CN3CCN(C)CC3)c(O)c(=O)c(CN3CCN(C)CC3)c2)CC1`, the inhibition was 46% (inactive). `CS(=O)(=O)c1ccc2nc(NC(=O)c3ccc4ncsc4c3)sc2c1` gave an inhibition of 55%. `Cc1ccc2nc(-c3ccc4nc(-c5ccc(NCc6ccccc6)cc5)sc4c3)sc2c1S(=O)(=O)O` was tested, and the inhibition was -64% (inactive). Compound `COc1cccc2c(=O)c3cc(Cl)cc(C(=O)Nc4cc(Cl)ccn4)c3[nH]c12` has an inhibition of 73%. Work on `Cc1ccc2nc(-c3ccc4nc(-c5ccc6nc(-c7ccc(N)cc7)sc6c5)sc4c3)sc2c1S(=O)(=O)O` yielded an inhibition of 59%. `Cc1ccc2nc(-c3ccc(NC(=O)c4ccc(NC(=O)OCC5c6ccccc6-c6ccccc65)cc4)cc3)sc2c1S(=O)(=O)O` was tested, and the inhibition was 31% (inactive). In the case of `Cc1ccc2nc(-c3ccc4nc(-c5ccc(NC(=O)c6c(F)cccc6C(F)(F)F)cc5)sc4c3)sc2c1S(=O)(=O)O`, the inhibition is reported as 55%. In the case of `Cc1ccc2nc(-c3ccc(NC(=O)c4ccc(C(F)(F)F)cc4)cc3)sc2c1S(=O)(=O)O`, the inhibition is reported as 11% (inactive). With `Cc1ccc2nc(-c3ccc4nc(-c5ccc(NC(=O)Nc6ccc(F)cc6)cc5)sc4c3)sc2c1S(=O)(=O)O` the inhibition was 17% (inactive). `COC(=O)c1ccc(C(=O)Nc2ccc(-c3nc4ccc(-c5nc6ccc(C)c(S(=O)(=O)O)c6s5)cc4s3)cc2)cc1` was tested, and the inhibition was 40% (inactive). For `COc1ccc(C(=O)Nc2ccc(-c3nc4ccc(-c5nc6ccc(C)c(S(=O)(=O)O)c6s5)cc4s3)cc2)cc1`, the inhibition was 64%. In the case of `CCOc1ccc2c(NNC(=O)c3cnccn3)c3c(nc2c1)CCCC3`, the inhibition is reported as 81%. For `Cc1ccc(C(=O)Nc2ccc(-c3nc4ccc(-c5nc6ccc(C)c(S(=O)(=O)O)c6s5)cc4s3)cc2)cc1`, the inhibition was 52%. For `Cc1ccc(NC(=O)Nc2ccc(-c3nc4ccc(-c5nc6ccc(C)c(S(=O)(=O)O)c6s5)cc4s3)cc2)cc1`, the inhibition was 43% (inactive). `COc1ccc2sc(NC(=O)c3ccc4ncsc4c3)nc2c1` was tested, and the inhibition was 60%. In the case of `CCN(CC)c1ccc(-c2nc3ccc(-c4nc5ccc(C)c(S(=O)(=O)O)c5s4)cc3s2)cc1`, the inhibition is reported as 0% (inactive). With `Cc1ccc2nc(-c3ccc4nc(-c5ccc6nc(-c7ccc8nc(-c9ccc(N)cc9)sc8c7)sc6c5)sc4c3)sc2c1S(=O)(=O)O` the inhibition was 0% (inactive) and 45% (inactive). `Cc1cc(C(O)(c2ccc(Nc3ccccc3)cc2)c2ccc(Nc3ccc(S(=O)(=O)O)cc3)cc2)ccc1N` (centres undefined) was tested, and the inhibition was 23% (inactive). With `Cc1ccc2nc(-c3ccc4nc(-c5ccc(NC(=O)c6ccc7ncoc7c6)cc5)sc4c3)sc2c1S(=O)(=O)O` the inhibition was 15% (inactive). For `COc1ccc(S(=O)(=O)Nc2ccc(-c3nc4ccc(-c5nc6ccc(C)c(S(=O)(=O)O)c6s5)cc4s3)cc2)cc1`, the inhibition was 44% (inactive). In the case of `Cc1ccc2nc(-c3ccc(NC(=O)c4ccc(NC(=O)Nc5ccccc5)cc4)cc3)sc2c1S(=O)(=O)O`, the inhibition is reported as -64% (inactive). Compound `CCOc1ccc2nc(NC(=O)c3ccc4ncsc4c3)sc2c1` has an inhibition of 99%. With `Cc1ccc2nc(-c3ccc4nc(-c5ccc(NC(=O)Nc6ccc(Cl)cc6)cc5)sc4c3)sc2c1S(=O)(=O)O` the inhibition was 35% (inactive). In the case of `Cc1ccc2nc(-c3ccc(NC(=O)c4ccc(NC(=O)c5ccc(NC(=O)OCC6c7ccccc7-c7ccccc76)cc5)cc4)cc3)sc2c1S(=O)(=O)O`, the inhibition is reported as -14% (inactive). `Cc1ccc2nc(-c3ccc4nc(-c5ccc(NC(=O)c6ccc(C(C)(C)C)cc6)cc5)sc4c3)sc2c1S(=O)(=O)O` gave an inhibition of 51%. In the case of `Cc1ccc2nc(-c3ccc4nc(-c5ccc(NC(=O)Nc6ccccc6)cc5)sc4c3)sc2c1S(=O)(=O)O`, the inhibition is reported as -18% (inactive). For `Cc1ccc2nc(-c3ccc(NC(=O)c4ccc(NC(=O)c5ccc(C(F)(F)F)cc5)cc4)cc3)sc2c1S(=O)(=O)O`, the inhibition was 4% (inactive). With `Cc1cc2sc(-c3ccc(N)cc3)nc2cc1S(=O)(=O)O` the inhibition was 0% (inactive). In the case of `Cc1ccc2nc(-c3ccc(NC(=O)c4ccc(N)cc4)cc3)sc2c1S(=O)(=O)O`, the inhibition is reported as 21% (inactive). In the case of `Cc1ccc2nc(-c3ccc4nc(-c5ccc(NC(=O)c6ccc(Cl)c(Cl)c6)cc5)sc4c3)sc2c1S(=O)(=O)O`, the inhibition is reported as 43% (inactive). `Cc1ccc2nc(-c3ccc4nc(-c5ccc(NS(=O)(=O)c6ccc(C(F)(F)F)cc6)cc5)sc4c3)sc2c1S(=O)(=O)O` was tested, and the inhibition was -7% (inactive). With `Cc1ccc2nc(-c3ccc4nc(-c5ccc(NC(=O)c6ccc(C(F)(F)F)c(F)c6)cc5)sc4c3)sc2c1S(=O)(=O)O` the inhibition was 48% (inactive). For `Cc1cc2sc(-c3ccc4nc(-c5ccc(N)cc5)sc4c3)nc2cc1S(=O)(=O)O`, the inhibition was 28% (inactive). In the case of `Cc1ccc2nc(-c3ccc4nc(-c5ccc(NC(=O)c6cccc7ccccc67)cc5)sc4c3)sc2c1S(=O)(=O)O`, the inhibition is reported as -9% (inactive). In the case of `Cc1ccc2nc(-c3ccc4nc(-c5ccc(NC(=S)Nc6ccccc6)cc5)sc4c3)sc2c1S(=O)(=O)O`, the inhibition is reported as 9% (inactive). For `Cc1ccc2nc(-c3ccc4nc(-c5ccc(NC(=O)c6ccc(Cl)cc6)cc5)sc4c3)sc2c1S(=O)(=O)O`, the inhibition was 42% (inactive). Work on `Cc1ccc2nc(-c3ccc(NC(=S)Nc4ccccc4Br)cc3)sc2c1` yielded an inhibition of 80%. For `O=C(Nc1ccc(-c2nc3ccccc3[nH]2)cc1)c1ccc2ncsc2c1`, the inhibition was -7% (inactive). In the case of `Cc1ccc2nc(-c3ccc4nc(-c5ccc(NC(=O)c6ccc(CNC(=O)OCC7c8ccccc8-c8ccccc87)cc6)cc5)sc4c3)sc2c1S(=O)(=O)O`, the inhibition is reported as 48% (inactive). `Cc1ccc2nc(-c3ccc4nc(-c5ccc(NC(=O)c6cc(C(F)(F)F)cc(C(F)(F)F)c6)cc5)sc4c3)sc2c1S(=O)(=O)O` gave an inhibition of 60%. With `Cc1ccc2nc(-c3ccc(NC(=O)c4ccc(NC(=O)c5ccc(N)cc5)cc4)cc3)sc2c1S(=O)(=O)O` the inhibition was -42% (inactive). For `Cc1ccc2nc(-c3ccc4nc(-c5ccc(NC(=O)c6ccncc6)cc5)sc4c3)sc2c1S(=O)(=O)O`, the inhibition was 59%. `Cc1ccc2nc(-c3ccc(NC(=O)c4ccc(NC(=O)c5ccccc5)cc4)cc3)sc2c1S(=O)(=O)O` was tested, and the inhibition was 19% (inactive). With `Cc1ccc2nc(-c3ccc(NC(=O)c4ccc(NC(=S)Nc5ccccc5)cc4)cc3)sc2c1S(=O)(=O)O` the inhibition was -13% (inactive). For `Cc1ccc2nc(-c3ccc4nc(-c5ccc(NC(=O)Nc6ccc(C(F)(F)F)cc6)cc5)sc4c3)sc2c1S(=O)(=O)O`, the inhibition was 7% (inactive). With `Cc1ccc2nc(-c3ccc4nc(-c5ccc(NC(=O)c6ccccc6C(F)(F)F)cc5)sc4c3)sc2c1S(=O)(=O)O` the inhibition was 0% (inactive). For `O=C(CCCCCCC(=O)Nc1ccc(-c2nc3ccccc3[nH]2)cc1)Nc1ccc(-c2nc3ccccc3[nH]2)cc1`, the inhibition was 96%.
